Measured values collected from several papers.
Protocols differ between the studies behind these lines.
Target: Alpha-2A adrenergic receptor (ADRA2A, Homo sapiens, UniProt P08913)
One construct used (P08913 1-465): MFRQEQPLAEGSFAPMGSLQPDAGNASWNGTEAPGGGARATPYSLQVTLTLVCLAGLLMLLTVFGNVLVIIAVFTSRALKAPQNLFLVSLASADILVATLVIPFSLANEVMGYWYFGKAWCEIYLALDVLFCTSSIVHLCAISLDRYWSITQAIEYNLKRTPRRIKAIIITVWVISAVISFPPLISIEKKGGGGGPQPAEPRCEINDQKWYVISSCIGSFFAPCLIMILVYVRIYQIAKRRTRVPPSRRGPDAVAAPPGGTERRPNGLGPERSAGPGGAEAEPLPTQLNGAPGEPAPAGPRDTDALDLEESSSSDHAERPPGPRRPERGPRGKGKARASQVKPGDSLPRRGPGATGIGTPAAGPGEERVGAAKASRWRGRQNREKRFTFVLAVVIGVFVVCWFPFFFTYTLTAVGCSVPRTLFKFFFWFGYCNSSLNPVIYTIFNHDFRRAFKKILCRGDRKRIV

| SMILES | test | setting | quantity | result |
| --- | --- | --- | --- | --- |
| CC(C)N1CCC[C@H]1CNC(=O)c1cn(C2CCCC2)c(=O)c2c1c1ccccc1n2C | ligand displacement, radioligand | 10 µM | inhibition | 37% |
| Clc1ccc2c(C3CCN(CCc4c[nH]c5ccccc45)CC3)c[nH]c2c1 | ligand displacement, radioligand | 10 µM | inhibition | 82% |
| COCc1c(-c2cc3cc(C)cc(OC)c3s2)c2c(N)ncnn2c1CN1CCNC(=O)C1 | ligand displacement, radioligand | 10 µM | inhibition | 26% |
| CC(C)Cn1cnc2c(N)nc3ccccc3c21 | ligand displacement, radioligand | 10 µM | inhibition | 58% |
| N#CC1(c2ccccn2)CCN(Cc2cc(C(=O)O)c(=O)n3ccccc23)CC1 | cell-free assay | 10 µM | inhibition | -25.7% |
| O=C(Nc1cccnn1)N1CCN([C@@H]2CCOc3cc(C(F)(F)F)ccc32)CC1 | ligand displacement | 20 µM | inhibition | 7% |
| Nc1ncc(-c2nc(N3CCOCC3)nc(N3CCOCC3)n2)c(C(F)F)n1 | cell-free assay, radioligand | 10 µM | remaining signal | 114% |
| Cc1c(N2CCNCC2)nc2ccc(Br)cc2c1C(=O)NC[C@H](CCC(=O)O)c1ccccc1Cl | ligand displacement | 10 µM | inhibition | 65% |
| COc1ccc(S(=O)(=O)N2CCCCC2)cc1C | ligand displacement, radioligand | 10 µM | inhibition | < 30% |
